# According to ChEMBL document CHEMBL1128436, “Synthesis and biological evaluation of a new series of sterols as potential hypocholesterolemic agents” (1995):
# Calls of active or inactive are those of the source. No cut-off for these calls is given here.
# Legend:
# Cricetinae gen. sp. [1] = assay: Serum cholesterol level change relative to the control value (274(23)) in hamsters at a dose of 0.2% of diet for 1 week; type: functional, Cricetulus griseus
# Cricetinae gen. sp. [2] = assay: Total serum cholesterol level relative to the control value (274(23)) in hamsters at a dose of 0.2% of diet for 1 week; type: functional, Cricetulus griseus
# [3] = molecular target: Low-density lipoprotein receptor (Homo sapiens) (UniProt P01130); assay: Capability of derepressing the transcription of human Low density lipoprotein receptor promoter in the presence of 25-hydroxycholesterol in CHO cells by luciferase assay; NA= Not active within the test range 0-20 ug/mL; type: cell-based
# Sequence of Low-density lipoprotein receptor (Homo sapiens) (P01130 whole entry, the tested form may be a part): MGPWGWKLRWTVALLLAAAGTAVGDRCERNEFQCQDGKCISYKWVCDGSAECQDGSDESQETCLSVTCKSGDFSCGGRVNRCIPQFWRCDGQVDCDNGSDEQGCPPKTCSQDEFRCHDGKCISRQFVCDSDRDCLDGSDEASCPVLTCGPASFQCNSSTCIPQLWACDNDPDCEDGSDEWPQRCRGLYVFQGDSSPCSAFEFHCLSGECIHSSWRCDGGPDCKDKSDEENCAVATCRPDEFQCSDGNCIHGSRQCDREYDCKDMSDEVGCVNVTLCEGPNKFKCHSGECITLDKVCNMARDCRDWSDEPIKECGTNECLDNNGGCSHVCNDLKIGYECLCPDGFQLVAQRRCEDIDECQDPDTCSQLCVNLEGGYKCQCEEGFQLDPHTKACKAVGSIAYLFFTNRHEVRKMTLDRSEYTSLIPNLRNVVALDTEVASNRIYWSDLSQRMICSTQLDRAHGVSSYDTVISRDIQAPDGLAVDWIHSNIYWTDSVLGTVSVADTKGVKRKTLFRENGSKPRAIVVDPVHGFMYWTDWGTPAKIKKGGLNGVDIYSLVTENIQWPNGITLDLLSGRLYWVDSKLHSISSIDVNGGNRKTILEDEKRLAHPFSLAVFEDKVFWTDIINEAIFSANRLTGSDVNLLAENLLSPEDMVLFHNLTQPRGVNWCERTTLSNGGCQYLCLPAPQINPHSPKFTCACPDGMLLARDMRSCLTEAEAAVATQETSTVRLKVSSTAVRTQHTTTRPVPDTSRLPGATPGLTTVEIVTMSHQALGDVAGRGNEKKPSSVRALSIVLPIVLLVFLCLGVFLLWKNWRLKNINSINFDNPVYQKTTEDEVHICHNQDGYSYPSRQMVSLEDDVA
# Procedure, shortened: (§1)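 Stably transfected CHO clone S27/B30 (LDL receptor promoter fused to firefly luciferase), grown to confluence (2-3 days, 37 °C, 5% CO2). Then 24 h in serum-free assay medium (DMEM/Ham's F-12 3:1, 0.5% bovine albumin) with 25-hydroxycholesterol 0.5 μg/mL plus compound at 0.30-20 μg/mL from ethanol stock, triplicate wells. Lysate luciferase peak light per μg protein (Coomassie). EC30 = concentration giving 30% rise over control. MA = % specific induction at 20 μg/mL.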
# Mesocricetus auratus = species: Mesocricetus auratus; assay: Serum cholesterol level change relative to the control value [306(27)] in hamsters at a dose of 0.2% of diet for 1 week
# Cricetinae gen. sp. [4] = assay: Total serum cholesterol level with relative to the control value [306(27)] in hamsters at a dose of 0.2% of diet for 1 week; type: functional, Cricetulus griseus
# Cricetinae gen. sp. [5] = assay: Total serum cholesterol level with relative to the control value [320(14)] in hamsters at a dose of 0.2% of diet for 1 week; type: functional, Cricetulus griseus
# [6] = molecular target: Low-density lipoprotein receptor (Homo sapiens) (UniProt P01130); assay: Capability of derepressing the transcription of Low density lipoprotein receptor promoter in the presence of 25-hydroxycholesterol in CHO cells measured as maximum activity at 20 ug/mL; type: cell-based; procedure, shortened: as §1
# Cricetinae gen. sp. [7] = assay: Serum cholesterol level change relative to the control value [320(14)] in hamsters at a dose of 0.2% of diet for 1 week; type: functional, Cricetulus griseus
# CHO = assay: Capability of derepressing the transcription of SV40 promoter in CHO cells by luciferase assay; NA= Not active within the test range 0-20 ug/mL; type: functional, cell-based; details: Cricetulus griseus
# Procedure, shortened: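 Counter-screen in CHO clone SV40/LN9, with luciferase driven by the SV40 promoter. Confluent monolayers were given compound at 0.30-20 μg/mL for 24 h in serum-free albumin assay medium, triplicate wells. Lysates were read for luciferase peak luminescence, normalized to lysate protein.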
# [8] = molecular target: Low-density lipoprotein receptor (Homo sapiens) (UniProt P01130); assay: Capability of derepressing the transcription of human Low density lipoprotein receptor promoter in the presence of 25-hydroxycholesterol in CHO cells by luciferase assay; type: cell-based; procedure, shortened: as §1
compound,measurement,setting,value
CC(C)CCC[C@@H](C)[C@H]1CC[C@H]2[C@@H]3CC[C@H]4[C@H](Cc5ccc(F)cc5)[C@@H](O)CC[C@]4(C)[C@H]3CC[C@]12C,Relative change,Cricetinae gen. sp. [1],5%
same,Total cholesterol,Cricetinae gen. sp. [2],287 mg/dL
CC(C)CCC[C@@H](C)[C@H]1CC[C@H]2[C@@H]3CCC4[C@H](Cc5ccc(O)cc5)[C@H](O)CC[C@]4(C)[C@H]3CC[C@]12C (stereo not given in full),EC30,[3],inactive
same,Relative change,Mesocricetus auratus,-15%
same,Total cholesterol,Cricetinae gen. sp. [4],261 mg/dL
CC(C)CCC[C@@H](C)[C@H]1CC[C@H]2[C@@H]3CCC4[C@H](Cc5ccc(OC(F)(F)F)cc5)[C@H](O)CC[C@]4(C)[C@H]3CC[C@]12C (stereo not given in full),Total cholesterol,Cricetinae gen. sp. [5],209 mg/dL
same,MA,[6],71%
same,Control,Cricetinae gen. sp. [7],-34%
same,Activity,CHO,inactive
same,EC30,[8],15 µM
